Results of several laboratories.
Protocols differ between the studies behind these lines.
Read-out: cell growth or viability

With `Cc1nc(NC(=O)N2CCC[C@H]2C(N)=O)sc1-c1ccnc(C(C)(C)C(F)(F)F)c1` the EC50 was 0.38 µM (EFM-19; ATP luminescence; 5 days).
The IC50 of `Cc1cc(C)n(Cn2ccnc2)n1` is reported as 50.3 µM (SH-SY5Y; MTT; 24 h).
The IC50 of `CN(C)CCNC(=O)c1cccn2c(=O)c3cc4ccccc4cc3nc12` is reported as 16.2 µM (PLC-PRF-5; imaging; 72 h).
For `C[C@H](Nc1ccc2c(c1)OCCn1cc(N3C(=O)OC[C@H]3C(F)F)nc1-2)C(N)=O`, the EC50 was 0.0312 µM (EFM-19; ATP luminescence; 5 days).
The IC50 of `Cc1cc(Cn2ccnc2)nn1C` is reported as 487 µM (SH-SY5Y; MTT; 24 h).
The IC50 of `COc1ccc(C[C@H](N)C(=O)N[C@H]2[C@@H](O)[C@H](n3cnc4c(N(C)C)ncnc43)O[C@@H]2CO)cc1` is reported as 1.36 µM (J774.1; resazurin; 72 h).
`CNC(=O)c1cc(Oc2ccc(NC(=O)Nc3ccc(Cl)c(C(F)(F)F)c3)cc2)ccn1` gave an IC50 of 4.08 µM (PLC-PRF-5; imaging; 72 h).
With `Cc1nc(Nc2ncc(C(=O)Nc3c(C)cccc3Cl)s2)cc(N2CC[C@H](O)C2)n1` the inhibition was 66% (SUP-B15; ATP luminescence; 10 µM, 72 h).
